Measurements of several laboratories.
Lines come from different studies, so protocols differ. pIC50, pKd, pKi: −log10 of the molar value.
Maoa: Amine oxidase [flavin-containing] A (Maoa, Mus musculus, UniProt Q64133)
DDB1: DNA damage-binding protein 1 (DDB1, Homo sapiens, UniProt Q16531)
EPHX2: Bifunctional epoxide hydrolase 2 (EPHX2, Homo sapiens, UniProt P34913)

SMILES	target	test	conditions	endpoint	result
C#CCN(C)CCCOc1ccc(Cl)cc1Cl	Maoa	enzyme activity, inhibitor, fluorescence	–	pIC50	7.35
CNC(=O)c1ccc(-c2cnn3ccc(C(=O)N(C)c4ccc(Cl)c(C(=O)O)c4)cc23)cc1	Tyrosine-protein kinase JAK2 (JAK2, Homo sapiens, UniProt O60674)	enzyme activity, inhibitor	–	pIC50	< 4.52
CC[C@H](C)[C@H](NC(=O)[C@H](CCCCN)NC(=O)[C@@H](NC(=O)[C@H](CCCNC(=N)N)NC(=O)[C@H](CCC(=O)O)NC(=O)[C@H](CC(C)C)NC(=O)[C@H](CCC(N)=O)NC(=O)[C@H](CCCCN)NC(=O)[C@H](CC(C)C)NC(=O)[C@@H](NC(=O)[C@H](Cc1c[nH]cn1)NC(=O)[C@H](CCC(=O)O)NC(=O)[C@@H](N)CCCNC(=N)N)C(C)C)C(C)C)C(=O)N[C@@H](CO)C(=O)NCC(=O)N[C@@H](CCC(N)=O)C(=O)N[C@@H](CC(C)C)C(=O)N[C@@H](CO)C(=O)N1CCC[C@H]1C(=O)N[C@@H](CCCNC(=N)N)C(=O)N[C@@H](CC(C)C)C(=O)N[C@@H](Cc1ccccc1)C(=O)N[C@@H](CCCNC(=N)N)C(=O)N[C@@H](CCCCN)C(=O)N[C@@H](CC(C)C)C(=O)N1CCC[C@H]1C(=O)N1CCC[C@H]1C(=O)N[C@@H](CCCNC(=N)N)C(=O)N[C@H](C(=O)N[C@@H](CS)C(=O)N[C@H](C(=O)N[C@@H](CO)C(=O)O)C(C)C)C(C)C	DDB1	cell-free assay, FP	pH 7.5	pIC50	7.24
S=C=NCCc1ccccc1	EPHX2	enzyme activity, inhibitor, fluorescence	–	pIC50	5.12
CC[C@H](C)[C@H](NC(=O)[C@H](CO)NC(=O)[C@H](CCC(N)=O)NC(=O)CNC(=O)[C@H](CC(C)C)NC(=O)[C@H](CO)NC(=O)[C@H](CO)NC(=O)[C@H](CCCCN)NC(=O)[C@H](Cc1ccc(O)cc1)NC(=O)[C@@H](NC(=O)[C@H](Cc1ccc(O)cc1)NC(=O)[C@H](Cc1c[nH]cn1)NC(=O)[C@H](CC(C)C)NC(=O)[C@@H](NC(=O)[C@H](CO)NC(=O)[C@@H](NC(=O)[C@H](CCC(N)=O)NC(=O)CN)[C@@H](C)O)[C@@H](C)CC)[C@@H](C)CC)C(=O)N[C@@H](Cc1c[nH]cn1)C(=O)N[C@@H](C)C(=O)N[C@@H](CCC(N)=O)C(=O)N[C@@H](CC(C)C)C(=O)N[C@@H](CCCNC(=N)N)C(=O)N[C@@H](CCC(N)=O)C(=O)N[C@@H](CS)C(=O)N[C@@H](CC(C)C)C(=O)NCC(=O)NCC(=O)NCC(=O)NCC(=O)O	DDB1	cell-free assay, FP	pH 7.5	pIC50	6.06
CC[C@H](C)[C@@H]1NC(=O)[C@H](CC(=O)O)NC(=O)[C@H]([C@@H](C)O)NC(=O)[C@@H]2CSSC[C@@H]3NC(=O)[C@H](CC(C)C)NC(=O)[C@H](CC(N)=O)NC(=O)[C@H](CC(C)C)NC(=O)[C@H](CCCNC(=N)N)NC(=O)[C@H](Cc4ccc(O)cc4)NC(=O)[C@H](CCCCN)NC(=O)[C@H](CCSC)NC(=O)[C@H](CO)NC(=O)[C@H]([C@@H](C)O)NC(=O)[C@H](CCCNC(=N)N)NC(=O)[C@H](CSSC[C@H](NC(=O)[C@H]([C@@H](C)O)NC(=O)[C@H](CCCCN)NC(=O)[C@H](CCCNC(=N)N)NC3=O)C(=O)NCC(=O)N[C@@H](CO)C(=O)N[C@H](C(=O)O)CSSC[C@H](NC(=O)[C@@H](NC(=O)[C@@H](N)CCCNC(=N)N)[C@@H](C)O)C(=O)N[C@@H](CCCCN)C(=O)N[C@@H](CC(=O)O)C(=O)N[C@@H](CC(C)C)C(=O)N[C@@H]([C@@H](C)CC)C(=O)N3CCC[C@H]3C(=O)N[C@@H](C(C)C)C(=O)N[C@@H](CO)C(=O)N[C@@H](CCC(=O)O)C(=O)N2)NC(=O)[C@H](CCCNC(=N)N)NC1=O	Potassium voltage-gated channel subfamily A member 2 (KCNA2, Homo sapiens, UniProt P16389)	ion current, inhibitor, two-electrode voltage clamp	oocytes	pKi	8.60
COC(=O)c1cc(N(C)C(=O)c2ccn3ncc(-c4ccc(C(=O)O)cc4)c3c2)ccc1Cl	Proto-oncogene tyrosine-protein kinase receptor Ret (RET, Homo sapiens, UniProt P07949)	enzyme activity, inhibitor	–	pIC50	< 4.52
C[S+]([O-])CCCN=C=S (stereo not shown)	EPHX2	enzyme activity, inhibitor, fluorescence	–	pIC50	4.69
Cc1ccc(F)c(CNS(=O)(=O)c2cccc3cccnc23)c1	Maoa	enzyme activity, inhibitor, fluorescence	–	pIC50	5.56
O=C(C=Cc1ccccc1)Nc1cc(-c2ccnc(N3CCC(O)CC3)c2)ccn1	Estrogen receptor beta (ESR2, Homo sapiens, UniProt Q92731)	binding, SPR	–	pKd	5.79
